Measurements: ChEMBL document CHEMBL4342521 (J Med Chem, 2020)
Active and inactive are the calls of the source. The calls are words filed in the database; no cut-off is given here.

How the values were obtained:
IGROV-1 = test: Antiproliferative activity against human IGROV1 cells assessed as reduction in cell viability after 48 hrs by CellTiter-Blue assay; type: functional; conditions: IGROV-1, 48 h, read-out: LC50 (the source's name)
How it was run: (§1)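 Cells grown in RPMI1640 with 10% FBS at 37 °C, 5% CO₂. 5,000–10,000 cells/well were pre-incubated overnight, and a time-zero CellTiter-Blue read was taken. Six 10-fold dilutions (top final 10 μM) were applied for 48 h, followed by 0.125 mg/mL CellTiter-Blue for 2–4 h. Resorufin fluorescence was read at ex 560/em 590 nm. […] Triplicates.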

HCC 2998 = test: Antiproliferative activity against human HCC2998 cells assessed as reduction in cell viability after 48 hrs by CellTiter-Blue assay; type: functional; conditions: HCC 2998, 48 h, read-out: LC50 (the source's name); how it was run: as §1
ACHN = test: Antiproliferative activity against human ACHN cells assessed as reduction in cell viability after 48 hrs by CellTiter-Blue assay; type: functional; conditions: read-out: LC50 (the source's name); how it was run: as §1
HL-60 = test: Upregulation of P21WAF1/Cip1 protein expression in p53 null human HL60 cells harboring wild type FLT3 at 50 to 200 nM after 24 hrs by Western blot analysis; type: functional, cell-based
How it was run: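 RS4;11 cells were cultured in RPMI-1640 with 10% FBS and HL-60 cells in IMDM with 20% FBS. Cells were plated at 1,500,000 per well, grown 12 h, then drug-treated. Lysis was in RIPA buffer with sonication and centrifugation, and loading was normalized by BCA. Lysates were run on 4–12% Bis-Tris gels in MES buffer and transferred, and membranes were probed overnight at 4 °C with 1/1000 primary antibodies.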

786-0 = test: Antiproliferative activity against human 786-0 cells assessed as reduction in cell viability after 48 hrs by CellTiter-Blue assay; type: functional; conditions: 786-0, 48 h, read-out: LC50 (the source's name); how it was run: as §1
SR = test: […] in human SR cells harboring wild type p53 assessed as pro-caspase 3 cleavage at 50 to 200 nM after 24 hrs by Western blot analysis; type: cell-based
MOLM-14 = test: Antiproliferative activity agaisnt human MOLM14 cells expressing wild type p53/FLT3-ITD mutant assessed as cell death at 10 uM after 48 hrs by CellTiter-blue assay; type: functional, cell-based
MV4-11 = test: Inhibition of ERK phosphorylation in human MV4-11 cells harboring wild type p53/FLT3-ITD mutant at 50 to 200 nM after 24 hrs by Western blot analysis; type: cell-based
How it was run: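 Cells (1,500,000 per well) grown 12 h, then drug-treated as specified. Lysed in RIPA buffer, sonicated, centrifuged, protein normalized by BCA. Run on 4–12% Bis-Tris gels in MES, transferred, probed overnight at 4 °C with primary antibodies at 1/1000. Actin served as reference for LC3-II quantitation.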

NCI/ADR-RES = test: Antiproliferative activity against human NCI/ADR-RES cells assessed as reduction in cell viability after 48 hrs by CellTiter-Blue assay; type: functional; conditions: read-out: LC50 (the source's name); how it was run: as §1
[1] = target: 72 kDa type IV collagenase (Homo sapiens) (UniProt P08253); test: Inhibition of MMP-2 (unknown origin) at 10 to 50 uM incubated for 10 to 15 mins and measured after 2 hrs by fluorescence based assay
How it was run: (§2)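 MMP-2/MMP-9 in activation buffer with test agent (final 50 and 10 μM), 10–15 min incubation, then fluorogenic substrate added. Incubated 2 h at 37 °C; fluorescence read at 320/405 nm. Kit MMP inhibitor was the positive control.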

NCI-H322M = test: Antiproliferative activity against human NCI-H322M cells assessed as reduction in cell viability after 48 hrs by CellTiter-Blue assay; type: functional; conditions: read-out: LC50 (the source's name); how it was run: as §1
[2] = target: Matrix metalloproteinase-9 (Homo sapiens) (UniProt P14780); test: Inhibition of MMP-9 (unknown origin) at 10 to 50 uM incubated for 10 to 15 mins and measured after 2 hrs by fluorescence based assay; how it was run: as §2
Histone deacetylase 7 = Histone deacetylase 7 (Homo sapiens, UniProt Q8WUI4); test: Inhibition of recombinant human N-terminal GST-tagged HDAC7 (518 to end residues) expressed in baculovirus infected Sf9 cells using Boc-Lys (trifluoroacetyl)-AMC as substrate preincubated for 1 hr followed by substrate addition and measured after 2 hrs by fluorescence based micro plate reader analysis
Hs-578T = test: Antiproliferative activity against human Hs 578T cells assessed as reduction in cell viability after 48 hrs by CellTiter-Blue assay; type: functional; conditions: read-out: LC50 (the source's name); how it was run: as §1
[3] = target: T1, Protein deacetylase HDAC6 (Homo sapiens, UniProt Q9UBN7); test: Inhibition of recombinant HDAC6 (unknown origin) using Boc-Lys(acetyl)-AMC as substrate preincubated for 1 hr followed by substrate addition and measured after 2 hrs by fluorescence based micro plate reader analysis
T1 sequence (Q9UBN7 whole entry): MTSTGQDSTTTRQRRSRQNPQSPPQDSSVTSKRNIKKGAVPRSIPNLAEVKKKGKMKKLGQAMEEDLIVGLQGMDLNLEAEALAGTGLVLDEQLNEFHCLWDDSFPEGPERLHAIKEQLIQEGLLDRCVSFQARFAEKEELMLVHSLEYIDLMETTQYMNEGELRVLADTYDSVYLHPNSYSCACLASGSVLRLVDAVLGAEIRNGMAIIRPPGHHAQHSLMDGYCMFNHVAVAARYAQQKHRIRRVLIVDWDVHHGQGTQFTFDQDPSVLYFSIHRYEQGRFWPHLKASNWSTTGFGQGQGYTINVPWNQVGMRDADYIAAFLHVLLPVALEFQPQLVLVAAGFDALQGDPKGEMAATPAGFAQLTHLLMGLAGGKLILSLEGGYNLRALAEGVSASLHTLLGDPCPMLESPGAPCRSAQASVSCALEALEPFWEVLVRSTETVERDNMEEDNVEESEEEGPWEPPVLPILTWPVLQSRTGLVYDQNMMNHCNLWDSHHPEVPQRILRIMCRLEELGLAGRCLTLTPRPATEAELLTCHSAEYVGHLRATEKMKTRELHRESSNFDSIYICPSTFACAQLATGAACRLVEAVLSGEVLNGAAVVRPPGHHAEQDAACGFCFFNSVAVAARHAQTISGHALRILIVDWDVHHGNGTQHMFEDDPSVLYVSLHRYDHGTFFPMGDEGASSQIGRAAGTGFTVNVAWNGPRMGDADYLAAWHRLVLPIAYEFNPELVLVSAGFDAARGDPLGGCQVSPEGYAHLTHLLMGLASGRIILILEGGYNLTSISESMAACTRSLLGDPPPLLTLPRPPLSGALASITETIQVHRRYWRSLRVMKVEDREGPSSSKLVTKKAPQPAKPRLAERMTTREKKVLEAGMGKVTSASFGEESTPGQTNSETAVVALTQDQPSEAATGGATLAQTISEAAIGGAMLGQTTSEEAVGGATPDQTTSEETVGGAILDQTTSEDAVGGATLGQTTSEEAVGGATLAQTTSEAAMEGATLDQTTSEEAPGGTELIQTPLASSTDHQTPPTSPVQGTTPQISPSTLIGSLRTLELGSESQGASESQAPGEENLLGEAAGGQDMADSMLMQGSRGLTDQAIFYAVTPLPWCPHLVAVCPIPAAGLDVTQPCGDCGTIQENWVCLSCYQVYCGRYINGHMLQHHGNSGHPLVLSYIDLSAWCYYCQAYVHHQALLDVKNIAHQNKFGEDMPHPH

Chain of Matrix metalloproteinase-9 (Homo sapiens) (P14780 whole entry): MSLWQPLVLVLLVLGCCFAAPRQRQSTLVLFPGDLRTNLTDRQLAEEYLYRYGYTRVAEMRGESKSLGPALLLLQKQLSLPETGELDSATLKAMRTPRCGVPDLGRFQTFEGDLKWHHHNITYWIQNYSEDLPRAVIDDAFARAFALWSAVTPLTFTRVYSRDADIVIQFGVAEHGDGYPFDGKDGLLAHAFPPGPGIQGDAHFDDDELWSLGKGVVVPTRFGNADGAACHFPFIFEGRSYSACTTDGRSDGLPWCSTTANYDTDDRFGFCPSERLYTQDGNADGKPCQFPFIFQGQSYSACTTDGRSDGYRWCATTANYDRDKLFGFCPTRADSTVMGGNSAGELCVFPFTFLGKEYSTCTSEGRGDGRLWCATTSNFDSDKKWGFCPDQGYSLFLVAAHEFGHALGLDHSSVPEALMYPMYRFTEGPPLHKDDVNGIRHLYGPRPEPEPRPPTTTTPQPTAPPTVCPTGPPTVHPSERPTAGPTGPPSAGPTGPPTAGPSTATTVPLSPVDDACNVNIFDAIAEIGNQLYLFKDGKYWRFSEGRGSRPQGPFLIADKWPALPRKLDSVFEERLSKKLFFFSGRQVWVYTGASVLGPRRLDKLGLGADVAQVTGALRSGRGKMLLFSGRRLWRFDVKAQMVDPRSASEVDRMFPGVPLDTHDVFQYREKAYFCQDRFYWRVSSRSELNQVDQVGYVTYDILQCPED
Chain of Histone deacetylase 7 (Q8WUI4 whole entry): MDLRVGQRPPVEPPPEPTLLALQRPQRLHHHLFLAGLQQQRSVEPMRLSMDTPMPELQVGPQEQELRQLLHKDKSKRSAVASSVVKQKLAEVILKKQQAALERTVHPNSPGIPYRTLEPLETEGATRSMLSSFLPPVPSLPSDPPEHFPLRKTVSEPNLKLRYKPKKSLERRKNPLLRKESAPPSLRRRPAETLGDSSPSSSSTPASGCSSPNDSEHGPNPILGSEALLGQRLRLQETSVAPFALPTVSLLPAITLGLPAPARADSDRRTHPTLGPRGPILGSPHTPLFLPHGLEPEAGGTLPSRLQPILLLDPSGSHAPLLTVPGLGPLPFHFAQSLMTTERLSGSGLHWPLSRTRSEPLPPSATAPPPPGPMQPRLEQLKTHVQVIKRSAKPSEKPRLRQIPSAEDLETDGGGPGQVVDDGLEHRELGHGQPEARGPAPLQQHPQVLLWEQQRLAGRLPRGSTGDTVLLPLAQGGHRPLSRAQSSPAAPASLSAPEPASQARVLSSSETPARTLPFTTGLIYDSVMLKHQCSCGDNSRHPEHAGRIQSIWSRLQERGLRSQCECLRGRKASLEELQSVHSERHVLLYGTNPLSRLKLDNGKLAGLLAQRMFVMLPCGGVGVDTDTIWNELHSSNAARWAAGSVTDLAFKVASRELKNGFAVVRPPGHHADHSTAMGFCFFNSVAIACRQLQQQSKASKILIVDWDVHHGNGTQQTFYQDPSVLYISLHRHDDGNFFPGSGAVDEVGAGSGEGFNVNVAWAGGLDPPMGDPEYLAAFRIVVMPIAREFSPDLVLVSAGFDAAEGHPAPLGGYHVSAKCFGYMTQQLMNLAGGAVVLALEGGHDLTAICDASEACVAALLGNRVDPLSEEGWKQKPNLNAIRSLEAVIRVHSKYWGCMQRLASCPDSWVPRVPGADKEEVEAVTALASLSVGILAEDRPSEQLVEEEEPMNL
Chain of 72 kDa type IV collagenase (Homo sapiens) (P08253 110-660 limits assumed): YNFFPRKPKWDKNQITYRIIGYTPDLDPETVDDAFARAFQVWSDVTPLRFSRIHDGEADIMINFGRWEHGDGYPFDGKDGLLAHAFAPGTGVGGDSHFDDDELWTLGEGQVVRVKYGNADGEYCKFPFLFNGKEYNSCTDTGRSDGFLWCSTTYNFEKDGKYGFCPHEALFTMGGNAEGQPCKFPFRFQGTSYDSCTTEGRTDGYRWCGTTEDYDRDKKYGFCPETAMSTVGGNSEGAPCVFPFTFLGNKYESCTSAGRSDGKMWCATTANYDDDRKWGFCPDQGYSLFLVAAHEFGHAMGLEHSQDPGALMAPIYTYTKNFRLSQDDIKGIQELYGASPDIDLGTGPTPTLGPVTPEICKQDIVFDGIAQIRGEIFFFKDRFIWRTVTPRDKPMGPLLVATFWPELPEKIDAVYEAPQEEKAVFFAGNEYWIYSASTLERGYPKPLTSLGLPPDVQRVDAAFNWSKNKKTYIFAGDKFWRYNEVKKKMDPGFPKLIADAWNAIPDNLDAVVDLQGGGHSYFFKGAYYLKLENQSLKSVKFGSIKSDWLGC

`CCCNNC(=O)/C=C/c1ccc(CNCCc2c(C)[nH]c3ccccc23)cc1.O=C(O)C(F)(F)F` was tested, and the CC50 (IGROV-1) was greater than 10 µM, the CC50 (HCC 2998) was 1.76 µM and the CC50 (ACHN) was greater than 10 µM. For the same compound, the Activity (HL-60) was “Active”, the CC50 (786-0) was greater than 10 µM and the Activity (SR) was “Active”. For the same compound, the Activity (MOLM-14) was “Active”, the inhibition (MV4-11) was “Active” and the CC50 (NCI/ADR-RES) was greater than 10 µM. For the same compound, the inhibition [1] was “inactive”, the CC50 (NCI-H322M) was greater than 10 µM and the inhibition [2] was “inactive”. The IC50 (Histone deacetylase 7) was greater than 10 µM, the CC50 (Hs-578T) was greater than 10 µM and the IC50 [3] was greater than 50 µM.
